From ChEMBL document CHEMBL1132655, “Discovery of novel disaccharide antibacterial agents using a combinatorial library approach” (J Med Chem, 1999)
≈ marks a conversion by molar mass, not a printed value.

What was measured:
[1] = tested on: Enterococcus faecium; test: Compound was tested for the inhibition of cell wall biosynthesis and growth against Enterococcus faecium (ATCC49624) (sensitive strain); type: functional
Method in brief: (§1)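 Broth microdilution MIC in brain heart infusion medium with 0.1% casamino acids. Log-phase cells were diluted to about 5×10^5 CFU/mL and exposed to compound serially diluted in DMSO (5% final DMSO). OD600 was read in microtiter plates. MIC (µg/mL) was called where [OD600 control − OD600 test]/[OD600 control − OD600 media] × 100 > 90%.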

[2] = tested on: Enterococcus faecium; test: Compound was tested for the inhibition of cell wall biosynthesis and growth against Enterococcus faecium (ATCC51559) (Vancomycin-resistant); type: functional; method in brief: as §1
[3] = tested on: Enterococcus faecalis; test: Compound was tested for the inhibition of cell wall biosynthesis and growth against Enterococcus faecalis (ATCC 29212) (sensitive strain); type: functional; method in brief: as §1
[4] = tested on: Enterococcus faecalis; test: Compound was tested for the inhibition of cell wall biosynthesis and growth against Enterococcus faecalis (ATCC51575) (Vancomycin-resistant); type: functional; method in brief: as §1
[5] = tested on: Enterococcus faecalis; test: Compound was tested for the inhibition of cell wall biosynthesis and growth against Enterococcus faecalis (CL4877) (Vancomycin-resistant); type: functional; method in brief: as §1
[6] = tested on: Escherichia coli; test: Compound was tested for the inhibition of cell wall biosynthesis and growth against Escherichia coli (BAS849) (super-sensitive permeability mutant of E. coli) (sensitive strain); type: functional
Method in brief: (§2)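 MIC by broth dilution in brain heart infusion medium with 0.1% casamino acids. Log-phase cells diluted to about 5×10^5 CFU/mL and exposed to compound serially diluted in DMSO (5% final DMSO). OD600 read on a plate reader; MIC taken as the concentration giving >90% growth inhibition relative to untreated control, corrected for medium blank.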

[7] = The compound was tested for inhibitory activity against PGP30 bacterial cell wall biosynthesis; type: functional, Bacteria
[8] = tested on: Staphylococcus epidermidis; test: Compound was tested for the inhibition of cell wall biosynthesis and growth against Staphylococcus epidermidis (ATCC 12228) (sensitive strain); type: functional; method in brief: as §2
[9] = tested on: Staphylococcus aureus; test: Compound was tested for the inhibition of cell wall biosynthesis and growth against Staphylococcus aureus (ATCC 29213) (sensitive strain); type: functional; method in brief: as §1
[10] = tested on: Staphylococcus aureus; test: Compound was tested for the inhibition of cell wall biosynthesis and growth against Staphylococcus aureus (ATCC 43300) (Methicillin-resistant); type: functional; method in brief: as §1
[11] = tested on: Enterococcus faecalis; test: Compound was tested for the inhibition of cell wall biosynthesis and growth against Enterococcus faecalis (CL5244) (Vancomycin-resistant); type: functional; method in brief: as §1
[12] = tested on: Enterococcus faecium; test: Compound was tested for the inhibition of cell wall biosynthesis and growth against Enterococcus faecium (CL4931) (Vancomycin-resistant); type: functional; method in brief: as §1
[13] = tested on: Enterococcus faecium; test: Compound was tested for the inhibition of cell wall biosynthesis and growth against Enterococcus faecium (ATCC49624) (sensitive strain)

CCCCCCCCCCCCOP(=O)(O)OC1OC(C(N)=O)C(O)C(NC(=O)Nc2ccc(Cl)c(C(F)(F)F)c2)C1OC1OC(CO)C(O)C(O)C1NC(=O)c1cccc(C(F)(F)F)c1 (stereo unspecified)
MIC [1]: 12.5 µg/mL (≈ 12.6 µM) | MIC [2]: 12.5 µg/mL (≈ 12.6 µM) | MIC [3]: 3.12 µg/mL (≈ 3.13 µM) | MIC [4]: 12.5 µg/mL (≈ 12.6 µM) | MIC [5]: 3.13 µg/mL (≈ 3.14 µM) | MIC [6]: 12.5 µg/mL (≈ 12.6 µM) | IC50 [7]: 15.4 µg/mL (≈ 15.5 µM) | MIC [8]: 12.5 µg/mL (≈ 12.6 µM) | MIC [9]: 6.25 µg/mL (≈ 6.28 µM) | MIC [10]: 6.25 µg/mL (≈ 6.28 µM) | MIC [11]: 3.13 µg/mL (≈ 3.14 µM) | MIC [12]: 3.13 µg/mL (≈ 3.14 µM)

CCCCCCCCCCCCCCC(OP(=O)(O)OC1OC(C(N)=O)C(OC)C(NC(=O)Nc2ccc(Cl)c(C(F)(F)F)c2)C1OC1OC(CO)C(O)C(O)C1NC(=O)c1cccc(C(F)(F)F)c1)C(=O)O (stereo unspecified)
MIC [1]: 3.12 µg/mL (≈ 2.85 µM) | MIC [2]: 3.12 µg/mL (≈ 2.85 µM) | MIC [3]: 3.12 µg/mL (≈ 2.85 µM) | MIC [4]: 6.25 µg/mL (≈ 5.71 µM) | MIC [5]: 3.12 µg/mL (≈ 2.85 µM) | MIC [6]: > 25 µg/mL | IC50 [7]: 9.2 µg/mL (≈ 8.4 µM) | MIC [8]: 6.25 µg/mL (≈ 5.71 µM) | MIC [9]: 6.25 µg/mL (≈ 5.71 µM) | MIC [10]: 3.12 µg/mL (≈ 2.85 µM) | MIC [11]: 6.25 µg/mL (≈ 5.71 µM) | MIC [12]: 6.25 µg/mL (≈ 5.71 µM)

CN[C@H](CC(C)C)C(=O)N[C@H]1C(=O)N[C@@H](CC(N)=O)C(=O)N[C@H]2C(=O)N[C@H]3C(=O)N[C@H](C(=O)N[C@H](C(=O)O)c4cc(O)cc(O)c4-c4cc3ccc4O)[C@H](O)c3ccc(c(Cl)c3)Oc3cc2cc(c3O[C@@H]2O[C@H](CO)[C@@H](O)[C@H](O)[C@H]2O[C@H]2C[C@](C)(N)[C@H](O)[C@H](C)O2)Oc2ccc(cc2Cl)[C@H]1O [VANCOMYCIN]
MIC [1]: 0.78 µg/mL (≈ 0.538 µM) | MIC [2]: > 125 µg/mL | MIC [3]: 6.25 µg/mL (≈ 4.31 µM) | MIC [4]: > 125 µg/mL | MIC [5]: > 125 µg/mL | MIC [6]: 0.78 µg/mL (≈ 0.538 µM) | IC50 [7]: 5.2 µg/mL (≈ 3.59 µM) | MIC [8]: 3.13 µg/mL (≈ 2.16 µM) | MIC [9]: 3.13 µg/mL (≈ 2.16 µM) | MIC [10]: 3.13 µg/mL (≈ 2.16 µM) | MIC [11]: 15.6 µg/mL (≈ 10.8 µM) | MIC [12]: > 125 µg/mL

CCCCCCCCCCCCO[C@H](COP(=O)(O)OC1OC(C(N)=O)C(O)C(NC(=O)Nc2ccc(Cl)c(C(F)(F)F)c2)C1OC1OC(CO)C(O)C(O)C1NC(=O)c1cccc(C(F)(F)F)c1)C(=O)O (stereo partly specified)
MIC [1]: 6.25 µg/mL (≈ 5.77 µM) | MIC [2]: 6.25 µg/mL (≈ 5.77 µM) | MIC [3]: 3.12 µg/mL (≈ 2.88 µM) | MIC [4]: 12.5 µg/mL (≈ 11.5 µM) | MIC [5]: 3.13 µg/mL (≈ 2.89 µM) | MIC [6]: 12.5 µg/mL (≈ 11.5 µM) | IC50 [7]: 10.6 µg/mL (≈ 9.78 µM) | MIC [8]: 12.5 µg/mL (≈ 11.5 µM) | MIC [9]: 12.5 µg/mL (≈ 11.5 µM) | MIC [10]: 12.5 µg/mL (≈ 11.5 µM) | MIC [11]: 3.13 µg/mL (≈ 2.89 µM) | MIC [12]: 6.25 µg/mL (≈ 5.77 µM)

C=C(C/C=C(\C)CCC=C(C)C)CCC(C)(C)/C=C/CC/C(C)=C\CO[C@H](COP(=O)(O)O[C@H]1O[C@@H](C(N)=O)[C@@](C)(O)[C@H](OC(N)=O)[C@@H]1O[C@@H]1O[C@@H](CO[C@@H]2O[C@@H](CO)[C@@H](O)[C@H](O)[C@@H]2O)[C@@H](O[C@@H]2O[C@@H](C)[C@@H](O[C@@H]3O[C@@H](C(=O)NC4=C(O)CCC4=O)[C@H](O)[C@H](O)[C@@H]3O)[C@H](O)[C@@H]2NC(C)=O)[C@@H](O)[C@@H]1NC(C)=O)C(=O)O [MOENOMYCIN]
MIC [1]: > 200 µg/mL | MIC [2]: 1.56 µg/mL (≈ 0.986 µM) | MIC [3]: 0.078 µg/mL (≈ 0.0493 µM) | MIC [4]: 0.062 µg/mL (≈ 0.0392 µM) | MIC [5]: 0.062 µg/mL (≈ 0.0392 µM) | MIC [6]: 0.025 µg/mL (≈ 0.0158 µM) | IC50 [7]: 0.025 µg/mL (≈ 0.0158 µM) | MIC [8]: 0.025 µg/mL (≈ 0.0158 µM) | MIC [9]: 0.05 µg/mL (≈ 0.0316 µM) | MIC [10]: 0.062 µg/mL (≈ 0.0392 µM) | MIC [11]: 0.062 µg/mL (≈ 0.0392 µM) | MIC [12]: 0.39 µg/mL (≈ 0.246 µM)

CCCCCCCCCCCCO[C@H](COP(=O)(O)OC1OC(C(N)=O)C(O)C(NC(=O)Nc2ccc(OC(F)(F)F)cc2)C1OC1OC(CO)C(O)C(O)C1NC(=O)c1cccc(C(F)(F)F)c1)C(=O)O (stereo partly specified)
MIC [1]: 6.25 µg/mL (≈ 5.87 µM) | MIC [2]: 12.5 µg/mL (≈ 11.7 µM) | MIC [3]: 6.25 µg/mL (≈ 5.87 µM) | MIC [4]: 25 µg/mL (≈ 23.5 µM) | MIC [5]: 6.25 µg/mL (≈ 5.87 µM) | MIC [6]: > 25 µg/mL | IC50 [7]: 9.2 µg/mL (≈ 8.64 µM) | MIC [8]: 6.25 µg/mL (≈ 5.87 µM) | MIC [9]: 6.25 µg/mL (≈ 5.87 µM) | MIC [10]: 6.25 µg/mL (≈ 5.87 µM) | MIC [11]: 6.25 µg/mL (≈ 5.87 µM) | MIC [12]: 6.25 µg/mL (≈ 5.87 µM)

CCCCCCCCCCCCOP(=O)(O)OC1OC(C(N)=O)C(OC)C(NC(=O)Nc2ccc(Cl)c(C(F)(F)F)c2)C1OC1OC(CO)C(O)C(O)C1NC(=O)c1cccc(C(F)(F)F)c1 (stereo unspecified)
MIC [1]: 6.25 µg/mL (≈ 6.19 µM) | MIC [2]: 6.25 µg/mL (≈ 6.19 µM) | MIC [3]: 6.25 µg/mL (≈ 6.19 µM) | MIC [4]: 6.25 µg/mL (≈ 6.19 µM) | MIC [5]: 3.12 µg/mL (≈ 3.09 µM) | MIC [6]: 12.5 µg/mL (≈ 12.4 µM) | IC50 [7]: 8.2 µg/mL (≈ 8.12 µM) | MIC [8]: 6.25 µg/mL (≈ 6.19 µM) | MIC [9]: 6.25 µg/mL (≈ 6.19 µM) | MIC [10]: 6.25 µg/mL (≈ 6.19 µM) | MIC [11]: 6.25 µg/mL (≈ 6.19 µM) | MIC [12]: 6.25 µg/mL (≈ 6.19 µM)

CCCCCCCCCCCCO[C@H](COP(=O)(O)OC1OC(C(N)=O)C(OC)C(NC(=O)Nc2ccc(Cl)c(C(F)(F)F)c2)C1OC1OC(CO)C(O)C(O)C1NC(=O)c1ccccc1)C(=O)O (stereo partly specified)
MIC [2]: 12.5 µg/mL (≈ 12.1 µM) | MIC [3]: 12.5 µg/mL (≈ 12.1 µM) | MIC [4]: 25 µg/mL (≈ 24.3 µM) | MIC [5]: 6.25 µg/mL (≈ 6.07 µM) | MIC [6]: 25 µg/mL (≈ 24.3 µM) | IC50 [7]: 6.8 µg/mL (≈ 6.61 µM) | MIC [8]: 12.5 µg/mL (≈ 12.1 µM) | MIC [9]: 12.5 µg/mL (≈ 12.1 µM) | MIC [10]: 25 µg/mL (≈ 24.3 µM) | MIC [11]: 12.5 µg/mL (≈ 12.1 µM) | MIC [12]: 25 µg/mL (≈ 24.3 µM) | MIC [13]: 12.5 µg/mL (≈ 12.1 µM)
